Reference: paper PMC8158791 (ACS Omega, 2021)

Experiments:
[1] = test system: chloroquine-resistant strain K1 of Plasmodium falciparum; assay: In vitro antimalarial assay; format: cell-based; conditions: for IC50: Plasmodium falciparum, K1, 72 h, read-out: IC50 PfK1; for selectivity index (SI) PfK1: ratio CC50 (VERO)/IC50 (PfK1)
[2] = test system: chloroquine-sensitive strain 3D7 of Plasmodium falciparum; assay: In vitro antimalarial assay; format: cell-based; conditions: for IC50: Plasmodium falciparum, 3D7, 72 h, read-out: IC50 Pf3D7; for selectivity index (SI) Pf3D7: ratio CC50 (VERO)/IC50 (Pf3D7); for activity in CQ-sensitive strain (in words): 3D7
[3] = test system: VERO cell line; assay: Cytotoxicity assay against Vero cell line; format: cell-based, monkey; conditions: read-out: cytotoxicity CC50 in VERO cell line; VERO cells, 72 h, resazurin
[4] = test system: Plasmodium yoelii nigeriensis (a multidrug-resistant) parasite; assay: In vivo antimalarial assay in Swiss mice; conditions: for cure on day 28: cured/treated; for survival on day 28: survivors/treated
How it was run: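 Multidrug-resistant P. yoelii nigeriensis infection in albino Swiss mice, five per group. Test compound given orally at 100 mg/kg daily × 4 days. Reference: α/β-arteether 7.5 mg/kg × 3 days. Untreated infected controls were included. Parasitaemia was assessed by Giemsa-stained smears, with % suppression on day 4 post infection. Survival and cure were followed to day 28, and MST was recorded.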

[5] = Cytotoxicity assay against Vero cell line; format: cell-based, monkey; conditions: monkey, Vero cells (monkey kidney cell line)
[6] = 100 mg/kg × 4 days, oral, P. yoelii-MDR
[7] = 7.5 mg/kg × 3 days, reference drug

| Structure (SMILES) | IC50 [1] [nM] | selectivity index (SI) PfK1 [1] | IC50 [2] [nM] | selectivity index (SI) Pf3D7 [2] | also measured |
| --- | --- | --- | --- | --- | --- |
| CC(C)CC(CN1CCOCC1)N(C)c1ccnc2cc(Cl)ccc12 (centres unmarked) [9b, 7-Chloro-N-methyl-N-(4-methyl-1-morpholinopentan-2-yl)quinolin-4-amine] | 1190 ± 530 | 43 | 1160 ± 260 | 44 | CC50 [3]: 50.8 µM |
| CC(C)C[C@@H](CN1CCCCC1)N(C)c1ccnc2cc(Cl)ccc12 [9c, (S)-7-Chloro-N-methyl-N-(4-methyl-1-(piperidin-1-yl)pentan-2-yl)quinolin-4-amine] | 420 ± 230 | 166 | 150 ± 140 | 463 | – |
| CC(C)C[C@@H](CN1CCCC1)N(C)c1ccnc2cc(Cl)ccc12 [9d, (S)-7-Chloro-N-methyl-N-(4-methyl-1-(pyrrolidin-1-yl)pentan-2-yl)quinolin-4-amine] | 180 ± 150 | 261 | 80 | 588 | MST ([4]; 100 mg/kg × 4 days, oral): 9.4 days; % suppression on day 4 post infection [4, 6]: 99.99%; cure on day 28 ([4]; 100 mg/kg × 4 days, oral): 0/5 cured; survival on day 28 ([4]; 100 mg/kg × 4 days, oral): 0/5 |
| CCN(CC)C[C@H](CC(C)C)N(C)c1ccnc2cc(Cl)ccc12 [9e, (S)-N^2-(7-Chloroquinolin-4-yl)-N^1,N^1-diethyl-N^2,4-dimethylpentane-1,2-diamine] | 540 ± 30 | 112 | 230 ± 100 | 262 | – |
| CC(C)C[C@@H](CN1CCOCC1)N(C)c1ccnc2cc(C(F)(F)F)ccc12 [9f, (S)-N-Methyl-N-(4-methyl-1-morpholinopentan-2-yl)-7-(trifluoromethyl)quinolin-4-amine] | 2250 ± 770 | 30 | 2720 ± 1440 | 25 | – |
| CC(C)C[C@@H](CN1CCCCC1)N(C)c1ccnc2cc(C(F)(F)F)ccc12 [9g, (S)-N-Methyl-N-(4-methyl-1-(piperidin-1-yl)pentan-2-yl)-7-(trifluoromethyl)quinolin-4-amine] | 2040 ± 400 | 21 | 2000 ± 60 | 21 | – |
| CC(C)C[C@@H](CN1CCCC1)N(C)c1ccnc2cc(C(F)(F)F)ccc12 [9h, (S)-N-Methyl-N-(4-methyl-1-(pyrrolidin-1-yl)pentan-2-yl)-7-(trifluoromethyl)quinolin-4-amine] | 1600 ± 910 | 33 | 1240 | 42 | – |
| CCN(CC)C[C@H](CC(C)C)N(C)c1ccnc2cc(C(F)(F)F)ccc12 [9i, (S)-N^1,N^1-diethyl-N^2,4-dimethyl-N^2-(7-(trifluoromethyl)quinolin-4-yl)pentane-1,2-diamine] | 2500 ± 1030 | 21 | 3800 ± 1050 | 14 | – |
| CN(c1ccnc2cc(Cl)ccc12)[C@@H](Cc1ccccc1)CN1CCOCC1 [10a, (S)-7-Chloro-N-methyl-N-(1-morpholino-3-phenylpropan-2-yl)quinolin-4-amine] | 1380 ± 70 | 24 | 1200 ± 780 | 28 | – |
| CN(c1ccnc2cc(Cl)ccc12)[C@@H](Cc1ccccc1)CN1CCCCC1 [10b, (S)-7-Chloro-N-methyl-N-(1-phenyl-3-(piperidin-1-yl)propan-2-yl)quinolin-4-amine] | 490 ± 150 | 142 | 280 ± 130 | – | – |
| CN(c1ccnc2cc(Cl)ccc12)[C@@H](Cc1ccccc1)CN1CCCC1 [10c, (S)-7-Chloro-N-methyl-N-(1-phenyl-3-(pyrrolidin-1-yl)propan-2-yl)quinolin-4-amine] | 100 | 577 | 60 ± 160 | 963 | MST ([4]; 100 mg/kg × 4 days, oral): 9 days; % suppression on day 4 post infection [4, 6]: 93.99%; cure on day 28 ([4]; 100 mg/kg × 4 days, oral): 0/5 cured; survival on day 28 ([4]; 100 mg/kg × 4 days, oral): 0/5 |
| CCN(CC)C[C@H](Cc1ccccc1)N(C)c1ccnc2cc(Cl)ccc12 [10d, (S)-N^2-(7-Chloroquinolin-4-yl)-N^1,N^1-diethyl-N^2-methyl-3-phenylpropane-1,2-diamine] | 330 ± 60 | 240 | 210 ± 110 | 376 | – |
| CN(c1ccnc2cc(C(F)(F)F)ccc12)[C@@H](Cc1ccccc1)CN1CCOCC1 [10e, (S)-N-Methyl-N-(1-morpholino-3-phenylpropan-2-yl)-7-(trifluoromethyl)quinolin-4-amine] | – | – | 3890 ± 500 | – | activity in CQ-sensitive strain (in words) [2]: inactive |
| CN(c1ccnc2cc(C(F)(F)F)ccc12)[C@@H](Cc1ccccc1)CN1CCCCC1 [10f, (S)-N-Methyl-N-(1-phenyl-3-(piperidin-1-yl)propan-2-yl)-7-(trifluoromethyl)quinolin-4-amine] | – | – | 1370 ± 520 | – | activity in CQ-sensitive strain (in words) [2]: inactive |
| CN(c1ccnc2cc(C(F)(F)F)ccc12)[C@@H](Cc1ccccc1)CN1CCCC1 [10g, (S)-N-Methyl-N-(1-phenyl-3-(pyrrolidin-1-yl)propan-2-yl)-7-(trifluoromethyl)quinolin-4-amine] | 1770 | 22 | 680 ± 160 | 58 | MST ([4]; 100 mg/kg × 4 days, oral): 7.2 days; % suppression on day 4 post infection [4, 6]: 62.30%; cure on day 28 ([4]; 100 mg/kg × 4 days, oral): 0/5 cured; survival on day 28 ([4]; 100 mg/kg × 4 days, oral): 0/5 |
| CCN(CC)C[C@H](Cc1ccccc1)N(C)c1ccnc2cc(C(F)(F)F)ccc12 [10h, (S)-N^1,N^1-Diethyl-N^2-methyl-3-phenyl-N^2-(7-(trifluoromethyl)quinolin-4-yl)propane-1,2-diamine] | – | – | 1750 ± 160 | – | activity in CQ-sensitive strain (in words) [2]: inactive |
| CN(CCCN1CCCCC1)c1ccnc2cc(Cl)ccc12 [11a, 7-Chloro-N-methyl-N-(3-(piperidin-1-yl)propyl)quinolin-4-amine] | 60 ± 40 | 1782 | 40 | – | CC50 [3]: 107 µM |
| CN(CCCN1CCCC1)c1ccnc2cc(Cl)ccc12 [11b, 7-Chloro-N-methyl-N-(3-(pyrrolidin-1-yl)propyl)quinolin-4-amine] | 110 ± 70 | 729 | 190 | 422 | MST ([4]; 100 mg/kg × 4 days, oral): 8.8 days; % suppression on day 4 post infection [4, 6]: 99.8%; cure on day 28 ([4]; 100 mg/kg × 4 days, oral): 0/5 cured; survival on day 28 ([4]; 100 mg/kg × 4 days, oral): 0/5; CC50 [3]: 80.2 µM |
| CN(CCCN1CCOCC1)c1ccnc2cc(C(F)(F)F)ccc12 [11c, N-Methyl-N-(3-morpholinopropyl)-7-(trifluoromethyl)quinolin-4-amine] | 820 ± 60 | >243 | 880 ± 280 | >227 | – |
| CN(CCCN1CCCC1)c1ccnc2cc(C(F)(F)F)ccc12 [11d, N-Methyl-N-(3-(pyrrolidin-1-yl)propyl)-7-(trifluoromethyl)quinolin-4-amine] | 310 ± 150 | 252 | 90 ± 20 | – | MST ([4]; 100 mg/kg × 4 days, oral): 8.8 days; % suppression on day 4 post infection [4, 6]: 99.85%; cure on day 28 ([4]; 100 mg/kg × 4 days, oral): 0/5 cured; survival on day 28 ([4]; 100 mg/kg × 4 days, oral): 0/5; CC50 [3]: 78.2 µM |
| COc1cc([C@@H]2c3cc4c(cc3[C@H](O)[C@H]3COC(=O)[C@H]23)OCO4)cc(OC)c1OC [Podophyllotoxin, reference compound] | – | – | – | – | CC50 at 72 h [5]: 4 µM |
| CCN(CC)CCCC(C)Nc1ccnc2cc(Cl)ccc12 (centres unmarked) [chloroquine, reference compound] | 795 ± 150 | – | – | – | – |
| CCO[C@H]1O[C@@H]2O[C@@]3(C)CC[C@H]4[C@H](C)CC[C@@H]([C@H]1C)[C@@]24OO3 [α/β-arteether, reference compound] | – | – | – | – | % suppression on day 4 post infection [4, 7]: 100%; MST [4, 7]: >28 days; cure on day 28 [4, 7]: 5/5 cured; survival on day 28 [4, 7]: 5/5 |
